# Legend:
# U2OS cells = assay: Survival following Olaparib; assay type: cell-based; details: percentage survival
# [1] = tested on: 53BP1 −/− mouse embryonic fibroblasts; assay: Metaphase spreads, radial chromosomes, 53BP1 −/− MEFs; assay type: cell-based; details: TIP60 siRNA + Olaparib; 53BP1 −/− vs 53BP1 +/+ MEFs
# Procedure, shortened: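 53BP1+/+ and 53BP1−/− MEFs were transfected with control or mouse TIP60 siRNA using RNAiMax, analysed 48–72 h later, and treated with Olaparib. Cells were arrested with 0.5 μM nocodazole for 3–4 h, swollen in 75 mM KCl, fixed on ice in 3:1 methanol/acetic acid, dropped onto slides at 55°C and Giemsa-stained. Metaphases were scored for radial chromosomes, with significance by Fisher's exact test.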
# BRCA1 mutant cells = details: ref [39],[40], cited from earlier work
# 53BP1-Tudor = assay: NMR titration of 53BP1-Tudor with H4 peptide; assay type: binding
# Procedure, shortened: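 0.3 mM 15N-labelled 53BP1-Tudor titrated with unlabelled H4 peptide (synthetic H4K20me2, aa 14-27) from a 15 mM stock and followed by 1H-15N HSQC. In the reverse titration, 0.5 mM 13C/15N-labelled recombinant H4KC20me2 (aa 14-27, dimethyl-lysine analogue) received unlabelled Tudor from a 5 mM stock and was followed by 1H-13C HSQC.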
# H4ac = assay: ChIP-qPCR H4ac at U2OS-DSB-reporter locus; assay type: cell-based; details: 0.5 μM TSA vs DMSO; DSBs induced by mCherry-LacI-FokI
# Procedure, shortened: (§1)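 U2OS-DSB-reporter cells were given 0.5 μM TSA or DMSO, for 5 h where stated, and DSBs were induced by mCherry-LacI-FokI. Cells were formaldehyde-crosslinked, and chromatin was sonicated to 200–500 bp and immunoprecipitated overnight at 4°C with antibody to 53BP1, BRCA1 or H4ac. After washing and de-crosslinking, SYBR Green qPCR was run at reporter primer sets, quantified against diluted-input standard curves, with S.E.M. and Student t test.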
# H4K20me2 in U2OS cells = assay: Immunoblot of total H4K20me2; assay type: cell-based; details: acid-eluted histones from U2OS cells, 0.5 μM TSA, 5 hours
# RPA = RPA accumulation at LacI-FokI DSBs; assay type: cell-based; details: U2OS-DSB-reporter cells; TSA 0.5 μM vs DMSO; 200 cells per group, at least 2 independent experiments
# Procedure, shortened: (§2)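 U2OS cells carrying the LacI-FokI DSB reporter were grown in DMEM with 10% calf serum and siRNA-transfected, then analysed 48–72 h later. DSBs were induced with mCherry-LacI-FokI, with DMSO or 0.5 μM TSA. Coverslips were fixed, permeabilised and immunostained for RPA or Rad51, then mounted with DAPI. The mCherry signal marked the damaged area, where focus presence or intensity was scored after background subtraction per cell.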
# 53BP1 IRIF in U2OS cells = assay: 53BP1 IRIF; assay type: cell-based; details: HDACi 5 hours prior to 10 Gy IR (TSA 0.5 µM), fixed 5 hours later
# Procedure, shortened: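 U2OS cells on coverslips were fixed and permeabilized, then incubated with primary antibody against 53BP1, washed in PBST, and incubated with secondary antibody. Coverslips were mounted in DAPI-containing medium. Images were captured on the same day at equal exposure in 8-bit grayscale and analysed on unmodified images.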
# Rad51 = Rad51 accumulation at LacI-FokI DSBs; assay type: cell-based; details: U2OS-DSB-reporter cells; TSA 0.5 μM vs DMSO; 200 cells per group, at least 2 independent experiments
# Procedure, shortened: as §2
# BRCA1 = assay: ChIP-qPCR BRCA1 at U2OS-DSB-reporter locus; assay type: cell-based; details: 0.5 μM TSA for 5 hours vs DMSO; DSBs induced by mCherry-LacI-FokI
# Procedure, shortened: as §1
# [2] = tested on: BRCA1 and 53BP1 at subtelomeric chromatin in 293T cells; assay: ChIP BRCA1 and 53BP1 at subtelomeric regions, TRF1-FokI; assay type: cell-based; details: 293T cells expressing TRF1-FokI, TSA treatment
# Procedure, shortened: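 293T cells were transfected with a TRF1-FokI plasmid; controls lacked TRF1-FokI. 16 h later cells were cross-linked in 1% formaldehyde for 10 min and quenched with 0.125 M glycine. Chromatin was sonicated to 200–500 bp and immunoprecipitated overnight at 4°C with BRCA1 or 53BP1 antibodies on protein A agarose. After salt/LiCl/TE washes, chromatin was de-crosslinked overnight at 65°C, then subtelomeric SYBR Green qPCR against input standard curves.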
# 53BP1 = assay: ChIP-qPCR 53BP1 at U2OS-DSB-reporter locus; assay type: cell-based; details: 0.5 μM TSA, 5 hours before DSB induction by mCherry-LacI-FokI; locus p4
# Procedure, shortened: as §1
compound,measurement,setting,value
O=C(c1cc(Cc2n[nH]c(=O)c3ccccc23)ccc1F)N1CCN(C(=O)C2CC2)CC1 [Olaparib],"sensitivity to Olaparib, TIP60 deficiency with accompanying 53BP1 knockdown",U2OS cells; TIP60 and 53BP1 siRNA,reversed
same,"sensitivity to Olaparib, TIP60 deficiency",U2OS cells; TIP60 siRNA,hypersensitivity
same,impact of TIP60 knockdown on radial chromosome formation by 53BP1 nullizygosity,[1],strongly mitigated
same,"sensitivity to Olaparib, BRCA1 mutation with 53BP1 nullizygosity",BRCA1 mutant cells; BRCA1 mutation and 53BP1 nullizygosity,reversed
same,"sensitivity to Olaparib, BRCA1 mutation",BRCA1 mutant cells; BRCA1 mutation,hypersensitivity
"non-methylated H4K20 peptide: corresponding non-methylated peptide, control","Trp1495 indole HN shift, in words","53BP1-Tudor; ^1H-^15N HSQC, 53BP1-Tudor titrated with non-methylated peptide, vs H4K20me2",markedly reduced
H4K20me2: H4K20me2 peptide (aa 14-27) chemically synthesized,shifts of Trp1495 side chain resonances,"53BP1-Tudor; ^1H-^13C HSQC, 298 K, pH 7.0",large downfield shifts
same,downfield shift of Trp1495 indole HN proton,"53BP1-Tudor; ^1H-^15N HSQC, 0.3 mM ^15N-labeled 53BP1-Tudor, 298 K, 25 mM sodium phosphate, pH 7.0",0.8 p.p.m.
same,"changes in chemical shift of 53BP1-Tudor binding cage residues (Trp1495, Tyr1502, Phe1519, Asp1521, Tyr1523)","53BP1-Tudor; ^1H-^15N HSQC, 298 K, 25 mM sodium phosphate, pH 7.0",pronounced changes in chemical shift
"CC(/C=C/C(=O)NO)=C\[C@@H](C)C(=O)c1ccc(N(C)C)cc1 [TSA, trichostatin A]",H4 acetylation (H4ac),H4ac,elevated
same,total H4K20me2,H4K20me2 in U2OS cells,did not affect
same,RPA accumulation at the LacI-FokI reporter after RVB1 or TIP60 knockdown,RPA,restored
same,53BP1 IRIF,53BP1 IRIF in U2OS cells,strongly reduced
same,Rad51 accumulation at the LacI-FokI reporter after RVB1 or TIP60 knockdown,Rad51,restored
same,increase in BRCA1 occupancy,BRCA1,~4 fold
same,response of BRCA1 and 53BP1 at subtelomeric chromatin,[2],divergent response
same,53BP1 association,53BP1,diminished

# — paper PMC3594358 (Nature structural & molecular biology, 2013)
